# Assay results of several laboratories.
# Lines come from different studies, so protocols differ.
# FGFR3: Fibroblast growth factor receptor 3 (FGFR3, Homo sapiens, UniProt P22607)
# FGFR3 G697C: Fibroblast growth factor receptor 3 (FGFR3, Homo sapiens, UniProt P22607, G697C)
SMILES,target,test,conditions,remaining binding [%]
c1cnn2ncc(-c3ccnc(N4CCC45COC5)n3)c2c1,FGFR3,binding,1 µM,100
COc1cnc(Nc2cccc(S(N)(=O)=O)c2)nc1N1CCN(c2ccccc2)CC1,FGFR3 G697C,"binding, competition with immobilised ligand",1 µM,100
O=C(NCC1CCOCC1)c1n[nH]cc1NC(=O)c1c(F)cccc1F,FGFR3,"binding, competition with immobilised ligand",1 µM,100
CN(CCCC(F)(F)F)c1nccc(-c2cnn3ncccc23)n1,FGFR3,binding,1 µM,93
CN1CCN(c2ccc(Nc3nccc(-c4ccccc4)n3)cc2C(F)(F)F)CC1,FGFR3 G697C,binding,10 µM,86
O=C1NC(c2ccccn2)Sc2ccccc21 (stereo not drawn),FGFR3,"cell-free assay, competition with immobilised ligand",1 µM,97
C[C@@H](c1ccc(-n2cnc3c(N)ncnc32)cc1)N1CCc2nn(C)c(Cc3ccccc3)c2C1=O,FGFR3,"binding, competition with immobilised ligand",0.1 µM,80
N[C@@H]1CCN(c2nccc(-c3cnn4ncccc34)n2)C1,FGFR3 G697C,binding,1 µM,100
Cn1nc(C(=O)NCc2ccc(C(=O)O)cc2)cc1-c1ccc2[nH]ccc2c1,FGFR3 G697C,"cell-free assay, competition with immobilised ligand",0.1 µM,82
O=C(c1ccc(Nc2ncc(Cl)c(-c3ccc(Cl)s3)n2)cc1)N1CCC(N2CCCC2)CC1,FGFR3,"binding, competition with immobilised ligand",1 µM,19
CCN1CCN(Cc2ccc(C(=O)Nc3ccc(C)c(Oc4ccc5c(c4)CC(=O)N5)c3)cc2C(F)(F)F)CC1,FGFR3 G697C,"binding, competition with immobilised ligand",1 µM,88
O=C(NCCCN1CCOCC1)c1ccc(Nc2nccc(-c3cc4ccccc4s3)n2)cc1,FGFR3,"binding, competition with immobilised ligand",1 µM,94
C=CC(=O)N1CCC(C(=O)NCC(=O)N2CCN(c3nc(-c4cnc(N)nc4C(F)F)nc(N4CCOCC4)n3)CC2)CC1,FGFR3,"binding, competition with immobilised ligand",1 µM,96
FC(F)(F)Oc1cccc(-c2cnc3ccc(-c4ccncc4)nn23)c1,FGFR3,"cell-free assay, competition with immobilised ligand",5 µM,86
CNC(=O)[C@@H]1CC[C@@H](n2c(-c3ccc4cnccc4c3)nc3ccc(C(=O)NCc4cccc(C(N)=O)c4)cc32)C1,FGFR3 G697C,"binding, competition with immobilised ligand",1 µM,93
Cc1cc(-n2nc(Cc3cc(F)cc(C(F)(F)F)c3)nc2C)ccc1C(N)=O,FGFR3 G697C,"cell-free assay, competition with immobilised ligand",1 µM,100
CN(C)c1nccc(-c2cnn3ncccc23)n1,FGFR3 G697C,binding,1 µM,65
COc1ccc2c(c1)O[C@@H](c1ccc(OC)c(OC)c1)C[C@H]2NC(=O)C1(c2ccc3c(c2)OC(F)(F)O3)CC1,FGFR3,"cell-free assay, competition with immobilised ligand",1 µM,89
O=C(c1ccc(Nc2nccc(-c3cc4ccccc4s3)n2)cc1)N1CCC(N2CCCC2)CC1,FGFR3,"binding, competition with immobilised ligand",1 µM,87
CC(=O)N1CCC(c2ccc(C(=O)NC(=N)N)cc2C(F)(F)F)CC1,FGFR3 G697C,"cell-free assay, competition with immobilised ligand",1 µM,98
CC1CCCN1c1nccc(-c2cnn3ncccc23)n1 (stereo not drawn),FGFR3,binding,1 µM,100
COc1ccc2cc(OCC3(C(=O)O)CN(C(=O)c4ccc(F)cc4)C3)ccc2c1,FGFR3,"cell-free assay, competition with immobilised ligand",1 µM,100
O=C(c1ccc(Nc2ncc(Cl)c(-c3cc4ccccc4s3)n2)cc1)N1CCC(N2CCCC2)CC1,FGFR3,"binding, competition with immobilised ligand",1 µM,38
COc1cnc(Nc2cccc(S(N)(=O)=O)c2)nc1N1CCN(c2ccccc2)C(=O)C1,FGFR3 G697C,"binding, competition with immobilised ligand",1 µM,92
COc1ncc2cc3ccccc3nc2c1C#N,FGFR3,"cell-free assay, competition with immobilised ligand",5 µM,100
CS(=O)(=O)c1cc(C2(NC(=O)c3cncc4c3cnn4-c3ccc(F)cc3)CC2)ccn1,FGFR3,"cell-free assay, competition with immobilised ligand",1 µM,100
C[C@@H]1CN(c2ccc3ncc(-c4ccc5[nH]nc(C6CC6)c5c4)n3n2)C[C@H](C)O1,FGFR3,"binding, competition with immobilised ligand",0.5 µM,100
Cc1cnc(Nc2ccc(C(=O)N3CCC(N4CCCC4)CC3)cc2)nc1-c1cc2ccccc2s1,FGFR3,"binding, competition with immobilised ligand",1 µM,23
c1cncc(-c2cccc(Nc3nccc(NC4CCCCC4)n3)c2)c1,FGFR3,"binding, competition with immobilised ligand",10 µM,60
COc1ccnn2ncc(-c3ccnc(N(C)C)n3)c12,FGFR3,binding,1 µM,95
Nc1ncc2c(n1)-c1c([nH]c3ccc(C#CC4CC4)cc13)CCCC2,FGFR3,"binding, competition with immobilised ligand",1 µM,95
CSc1cccnc1N1CCN(Cc2nc3ccccc3[nH]2)CC1,FGFR3 G697C,"cell-free assay, competition with immobilised ligand",1 µM,100
CC(C)(C)c1ccc(-c2nc(CBr)nn2-c2cccc(O)c2)cc1,FGFR3,"cell-free assay, competition with immobilised ligand",10 µM,93
O=C(NCCCN1CCOCC1)c1ccc(Nc2ncc(Cl)c(-c3ccc(Cl)s3)n2)cc1,FGFR3,"binding, competition with immobilised ligand",1 µM,41
O=C(Nc1c[nH]nc1C(=O)NC1CCNCC1)c1cc(F)cc(F)c1,FGFR3,"binding, competition with immobilised ligand",1 µM,100
C[C@H]1CCN(c2nccc(-c3cnn4ncccc34)n2)C1,FGFR3,binding,1 µM,100
